ChEMBL document CHEMBL4334423, “Synthesis, molecular docking, and biological evaluation of novel 2-pyrazoline derivatives as multifunctional agents for the treatment of Alzheimer's disease” (Medchemcomm, 2019)
Calls of active or inactive are those of the source. The calls are words filed in the database; no cut-off is given here.

Columns and labels:
Acetylcholinesterase [1] = target: T1, Acetylcholinesterase (Homo sapiens, UniProt P22303); test: Inhibition of human recombinant AChE expressed in HEK293 cells using acetylthiocholine iodide as substrate by Ellman's method
T1 sequence (P22303 whole entry): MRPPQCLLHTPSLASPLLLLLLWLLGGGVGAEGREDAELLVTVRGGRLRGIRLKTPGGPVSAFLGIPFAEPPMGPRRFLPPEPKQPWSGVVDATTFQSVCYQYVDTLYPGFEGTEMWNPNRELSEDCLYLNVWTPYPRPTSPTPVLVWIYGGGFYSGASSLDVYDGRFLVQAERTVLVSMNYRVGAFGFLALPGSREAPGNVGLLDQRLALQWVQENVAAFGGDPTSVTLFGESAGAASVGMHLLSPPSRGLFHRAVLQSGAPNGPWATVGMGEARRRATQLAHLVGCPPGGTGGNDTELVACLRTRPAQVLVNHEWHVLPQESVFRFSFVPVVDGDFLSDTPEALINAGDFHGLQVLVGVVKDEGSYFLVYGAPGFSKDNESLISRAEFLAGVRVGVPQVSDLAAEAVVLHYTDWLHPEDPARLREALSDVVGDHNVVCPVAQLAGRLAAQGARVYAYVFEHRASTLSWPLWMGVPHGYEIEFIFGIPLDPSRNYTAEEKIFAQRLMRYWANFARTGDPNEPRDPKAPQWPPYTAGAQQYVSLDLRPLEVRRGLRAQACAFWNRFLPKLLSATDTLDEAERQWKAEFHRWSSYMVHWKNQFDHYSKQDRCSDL

[2] = Selectivity index, ratio of IC50 for human recombinant AChE expressed in HEK293 cells to IC50 for equine serum BChE; format: cell-based
Outline: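 Both enzymes were run by the same Ellman method: substrate 0.2–0.5 mM, DTNB 0.125 mM, 100 mM MOPS pH 8.0, 25 °C, read at 412 nm. IC50 came from dose–response curves, and selectivity = IC50(AChE)/IC50(BChE).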

Cholinesterase [3] = target: T2, Cholinesterase (Equus caballus, UniProt P81908); test: Inhibition of equine serum BChE using butyrylthiocholine iodide as substrate by Ellman's method
T2 sequence (P81908 whole entry): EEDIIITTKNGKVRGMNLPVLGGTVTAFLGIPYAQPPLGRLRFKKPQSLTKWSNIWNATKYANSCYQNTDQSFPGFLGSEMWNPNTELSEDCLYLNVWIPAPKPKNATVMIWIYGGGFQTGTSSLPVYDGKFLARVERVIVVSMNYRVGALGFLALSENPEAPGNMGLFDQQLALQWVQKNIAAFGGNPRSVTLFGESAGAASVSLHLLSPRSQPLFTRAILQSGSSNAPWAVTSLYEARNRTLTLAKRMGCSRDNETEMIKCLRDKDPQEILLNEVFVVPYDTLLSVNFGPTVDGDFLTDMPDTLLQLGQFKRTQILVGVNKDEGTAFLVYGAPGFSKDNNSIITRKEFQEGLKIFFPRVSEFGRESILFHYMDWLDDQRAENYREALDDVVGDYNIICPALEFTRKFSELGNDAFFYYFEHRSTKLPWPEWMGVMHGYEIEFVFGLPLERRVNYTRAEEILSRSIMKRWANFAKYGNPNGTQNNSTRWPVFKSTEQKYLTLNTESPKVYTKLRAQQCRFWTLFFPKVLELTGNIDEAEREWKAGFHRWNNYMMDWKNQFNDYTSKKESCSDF

SH-SY5Y [4] = test: cells; format: functional; conditions: Homo sapiens
[5] = target: Amyloid-beta precursor protein (Homo sapiens) (UniProt P05067); test: Inhibition of human amyloid beta (1 to 42) self-induced aggregation assessed as Amyloid beta (1 to 42) aggregation at 100 uM incubated for 48 hrs by thioflavin T-based fluorescence assay (reference value: 100%); design: scale not given: the % may be the effect or the level left
Amyloid-beta precursor protein (Homo sapiens), sequence (P05067 whole entry): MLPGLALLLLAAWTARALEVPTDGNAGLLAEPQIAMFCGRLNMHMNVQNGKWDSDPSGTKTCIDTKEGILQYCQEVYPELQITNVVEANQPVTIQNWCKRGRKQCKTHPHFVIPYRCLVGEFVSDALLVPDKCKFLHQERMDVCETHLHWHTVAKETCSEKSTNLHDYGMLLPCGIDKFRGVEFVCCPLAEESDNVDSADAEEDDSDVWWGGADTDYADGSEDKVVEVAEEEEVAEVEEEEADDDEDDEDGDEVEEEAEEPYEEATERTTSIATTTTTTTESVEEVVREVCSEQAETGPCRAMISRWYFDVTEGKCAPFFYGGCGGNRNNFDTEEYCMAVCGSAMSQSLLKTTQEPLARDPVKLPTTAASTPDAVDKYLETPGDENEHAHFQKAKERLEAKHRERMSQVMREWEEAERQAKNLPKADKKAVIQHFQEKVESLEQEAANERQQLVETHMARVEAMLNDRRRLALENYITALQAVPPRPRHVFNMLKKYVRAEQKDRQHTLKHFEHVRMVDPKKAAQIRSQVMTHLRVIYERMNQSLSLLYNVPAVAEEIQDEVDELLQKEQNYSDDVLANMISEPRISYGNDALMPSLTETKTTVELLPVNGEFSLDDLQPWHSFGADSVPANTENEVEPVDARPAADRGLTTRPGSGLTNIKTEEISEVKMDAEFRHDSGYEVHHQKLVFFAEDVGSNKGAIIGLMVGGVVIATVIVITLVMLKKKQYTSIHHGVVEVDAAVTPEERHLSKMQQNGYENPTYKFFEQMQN

[6] = target: Amyloid-beta precursor protein (Homo sapiens) (UniProt P05067); test: Inhibition of human amyloid beta (1 to 42) self-induced aggregation assessed as Amyloid beta (1 to 42) aggregation at 10 uM incubated for 48 hrs by thioflavin T-based fluorescence assay (reference value: 100%); design: scale not given: the % may be the effect or the level left
SH-SY5Y [7] = test: cells; format: functional; conditions: Homo sapiens; remark: listed apart in the source
[8] = Cytotoxicity against mouse L929 cells assessed as cell viability at 10 uM incubated for 24 hrs by MTT assay (reference value: 100%); format: cell-based; conditions: read-out: Activity
Outline: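 L929 cells (ATCC CCL-1) seeded at 5000 per well, exposed to 10 μM compound for 24 h. MTT reagent was added, formazan dissolved in DMSO, and absorbance read at 570 and 690 nm. Viability is expressed relative to a non-treated control taken as 100%.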

Cholinesterase [9] = target: T2, Cholinesterase; test: Partial non-competitive inhibition of equine serum BChE using butyrylthiocholine iodide as substrate by Dixon and slope replot analysis
Outline: (§1)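 Ellman assay. Enzyme added last to a mix of thiocholine substrate (0.2–0.5 mM) and 0.125 mM DTNB in 100 mM MOPS pH 8.0 at 25 °C. Absorbance was followed at 412 nm. For kinetics, Dixon plots (1/v versus I) were built at inhibitor 0.5, 1, 10 and 100 μM and fitted with slope replots to get Ki. IC50 came from dose–response curves.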

[10] = target: Cholinesterase (Equus caballus) (UniProt P81908); test: Partial non-competitive inhibition of equine serum BChE assessed as decrease in Vmax with unchanged Km using butyrylthiocholine iodide as substrate by Dixon and slope replot analysis; outline: as §1
Cholinesterase (Equus caballus), sequence (P81908 whole entry): as the sequence (P81908 whole entry) above

Acetylcholinesterase [11] = target: T1, Acetylcholinesterase; test: Competitive inhibition of human recombinant AChE expressed in HEK293 cells using acetylthiocholine iodide as substrate by Dixon and slope replot analysis; outline: as §1

SMILES | IC50 (Acetylcholinesterase [1]) [µM] | Ratio IC50 [2] | IC50 (Cholinesterase [3]) [µM] | viability at 10 µM (SH-SY5Y [4]) [%] | Activity [5] [%] | Activity [6] [%] | viability at 10 µM (SH-SY5Y [7]) [%] | viability at 24 h, 10 µM [8] [%] | Ki (Cholinesterase [9]) [µM] | inhibition [10] | Ki (Acetylcholinesterase [11]) [µM]
COc1ccc(C2=NN(C(C)=O)C(c3ccc(-n4ccnc4)cc3)C2)cc1OC (stereo unspecified) | 206 | 6.3 | 32.7 | – | – | – | – | – | – | – | –
COc1ccc(C2=NN(C(C)=O)C(c3ccc(N4CCN(Cc5ccccc5)CC4)cc3)C2)cc1 (stereo unspecified) | 100 | 0.7 | 137 | – | – | – | – | – | – | – | –
COc1ccc(C2=NN(C(C)=O)C(c3ccc(-n4cncn4)cc3)C2)cc1OC (stereo unspecified) | 955 | 34.8 | 27.5 | – | – | – | – | – | – | – | –
COc1ccc(C2=NN(C(C)=O)C(c3ccc(N4CCN(c5ccccc5)CC4)cc3)C2)cc1OC (stereo unspecified) | 295 | 0.2 | 1900 | – | – | – | – | – | – | – | –
COc1ccc(C2=NN(C(C)=O)C(c3ccc(N4CCC(Cc5ccccc5)CC4)cc3)C2)cc1OC (stereo unspecified) | 20.1 | 9.8 | 2.1 | 84.4 | 86.4 | 82.2 | 83.5 | 101 | – | – | –
COc1ccc(C2=NN(C(C)=O)C(c3ccc(-n4cnc5ccccc54)cc3)C2)cc1OC (stereo unspecified) | 319 | 1.2 | 254 | – | – | – | – | – | – | – | –
COc1ccc(C2=NN(C(C)=O)C(c3ccc(N4CCC(C)CC4)cc3)C2)cc1OC (stereo unspecified) | 77.4 | 19.9 | 3.9 | 81.1 | 63.4 | 80.6 | 78.4 | 95.4 | – | – | –
CCN1CCN(c2ccc(C3CC(c4ccc(OC)c(OC)c4)=NN3C(C)=O)cc2)CC1 (stereo unspecified) | 47.9 | 104 | 0.5 | 87.4 | 83.4 | – | 67.9 | 89.2 | 2.22 | Active | –
COc1ccc(C2=NN(C(C)=O)C(c3ccc(N4CCN(Cc5ccccc5)CC4)cc3)C2)cc1OC (stereo unspecified) | 62.8 | 128 | 0.5 | 87 | 89.8 | – | 69.3 | 93.3 | – | – | –
COc1ccc(C2=NN(C(C)=O)C(c3ccc(N4CCN(C)CC4)cc3)C2)cc1OC (stereo unspecified) | 6.5 | 1.1 | 6 | 93.6 | 72.6 | – | 95.6 | 93.3 | – | – | 0.63
CO[C@H]1/C=C/O[C@@]2(C)Oc3c(C)c(O)c4c(O)c(c(/C=N/N5CCN(C)CC5)c(O)c4c3C2=O)NC(=O)/C(C)=C\C=C\[C@H](C)[C@H](O)[C@@H](C)[C@@H](O)[C@@H](C)[C@H](OC(C)=O)[C@@H]1C | – | – | – | – | 48.4 | – | – | – | – | – | –
COc1cc2c(cc1OC)C(=O)C(CC1CCN(Cc3ccccc3)CC1)C2 (stereo unspecified) [DONEPEZIL] | – | – | – | 69 | – | – | 62.5 | – | – | – | –
CCN1CCN(c2ccc(C3CC(c4ccc(OC)cc4)=NN3C(C)=O)cc2)CC1 (stereo unspecified) | 221 | 1 | 217 | – | – | – | – | – | – | – | –
